Test results as given in ChEMBL document CHEMBL1132150, “Synthesis and evaluation of 3-trifluoromethyl-7-substituted-1,2,3, 4-tetrahydroisoquinolines as selective inhibitors of phenylethanolamine N-methyltransferase versus the alpha(2)-adrenoceptor” (J Med Chem, 1999).

Columns and labels:
[1] = Selectivity determined by Ki of alpha 2 receptor / Ki of PNMT
[2] = biological target: T1, Phenylethanolamine N-methyltransferase (Bos taurus, UniProt P10938); assay: Inhibition of PNMT (Phenylethanolamine N-Methyltransferase) in vitro
T1 sequence (P10938 whole entry): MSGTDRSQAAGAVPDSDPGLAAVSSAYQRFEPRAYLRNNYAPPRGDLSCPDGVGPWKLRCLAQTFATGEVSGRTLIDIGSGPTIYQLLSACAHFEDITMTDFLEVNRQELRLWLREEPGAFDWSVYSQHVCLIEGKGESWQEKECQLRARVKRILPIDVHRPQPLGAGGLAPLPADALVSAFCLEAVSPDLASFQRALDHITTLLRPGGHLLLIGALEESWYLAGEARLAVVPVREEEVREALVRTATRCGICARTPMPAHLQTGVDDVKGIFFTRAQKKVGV
Outline: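 Bovine adrenal PNMT, prepared through the isoelectric precipitation step, assayed radiochemically with phenylethanolamine as the variable substrate and [3H]AdoMet as methyl donor in phosphate buffer pH 8.0. Incubation was 30 min at 37 °C, quenched with borate pH 10, and product was extracted into toluene/isoamyl alcohol and counted. Three inhibitor concentrations spanning 5-fold were run in duplicate, and Ki came from a hyperbolic fit.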

[3] = biological target: T2, Adrenergic receptor alpha-2 (Rattus norvegicus, UniProt P22086+P19328+P22909); assay: Compound was tested in vitro for binding affinity against Alpha-2 adrenergic receptor using [3H]clonidine; format: protein assay
T2 sequence (P22086 whole entry): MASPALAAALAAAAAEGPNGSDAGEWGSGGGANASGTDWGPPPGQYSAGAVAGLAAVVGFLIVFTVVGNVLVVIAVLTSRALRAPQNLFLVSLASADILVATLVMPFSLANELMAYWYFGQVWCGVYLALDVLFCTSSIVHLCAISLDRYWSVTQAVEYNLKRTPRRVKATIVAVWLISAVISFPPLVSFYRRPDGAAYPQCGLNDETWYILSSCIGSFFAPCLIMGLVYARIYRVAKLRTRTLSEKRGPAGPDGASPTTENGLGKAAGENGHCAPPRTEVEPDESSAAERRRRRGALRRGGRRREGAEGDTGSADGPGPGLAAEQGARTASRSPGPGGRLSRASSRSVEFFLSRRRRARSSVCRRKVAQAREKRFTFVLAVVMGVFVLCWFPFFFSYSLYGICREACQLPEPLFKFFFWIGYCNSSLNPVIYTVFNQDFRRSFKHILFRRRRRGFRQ
T2 sequence (P19328 whole entry): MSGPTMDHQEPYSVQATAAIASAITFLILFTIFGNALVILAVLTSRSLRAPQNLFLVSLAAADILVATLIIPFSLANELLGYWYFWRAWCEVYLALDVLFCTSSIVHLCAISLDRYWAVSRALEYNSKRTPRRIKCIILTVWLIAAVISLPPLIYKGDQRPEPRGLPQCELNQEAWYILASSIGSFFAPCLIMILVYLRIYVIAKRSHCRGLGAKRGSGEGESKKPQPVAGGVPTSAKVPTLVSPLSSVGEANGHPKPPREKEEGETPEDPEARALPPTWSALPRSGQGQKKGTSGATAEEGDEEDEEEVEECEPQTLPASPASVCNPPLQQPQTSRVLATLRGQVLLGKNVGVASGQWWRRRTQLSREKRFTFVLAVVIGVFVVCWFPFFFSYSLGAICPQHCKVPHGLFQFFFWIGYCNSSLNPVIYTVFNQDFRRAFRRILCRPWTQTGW
T2 sequence (P22909 whole entry): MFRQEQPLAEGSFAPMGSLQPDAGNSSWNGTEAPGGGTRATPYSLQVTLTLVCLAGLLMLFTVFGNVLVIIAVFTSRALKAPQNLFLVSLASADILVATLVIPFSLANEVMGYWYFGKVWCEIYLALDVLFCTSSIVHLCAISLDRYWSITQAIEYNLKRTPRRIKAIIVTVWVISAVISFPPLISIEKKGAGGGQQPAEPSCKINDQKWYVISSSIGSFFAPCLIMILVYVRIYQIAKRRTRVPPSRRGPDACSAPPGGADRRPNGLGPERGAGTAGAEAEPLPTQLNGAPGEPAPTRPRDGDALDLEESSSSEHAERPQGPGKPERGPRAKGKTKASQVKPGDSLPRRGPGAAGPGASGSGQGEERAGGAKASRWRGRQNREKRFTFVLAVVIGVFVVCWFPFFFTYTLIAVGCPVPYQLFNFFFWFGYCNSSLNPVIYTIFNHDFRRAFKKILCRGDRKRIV
Outline: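 Rat (male Sprague–Dawley) cortex membranes, washed three times by centrifugation in 50 mM Tris/HCl pH 7.7, incubated 30 min at 25 °C with 2.0 nM [3H]clonidine and varied inhibitor concentrations. Bound ligand was collected by vacuum filtration and counted. Nonspecific binding was defined with 2 μM phentolamine. IC50 came from log–probit analysis, and Ki = IC50/(1+[clonidine]/KD).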

[4] = biological target: T2, Adrenergic receptor alpha-2; assay: The compound was tested in vitro for binding affinity against Alpha-2 adrenergic receptor using [3H]clonidine, A precipitate was noted at 1000 uM; format: protein assay
[5] = biological target: T2, Adrenergic receptor alpha-2; assay: The compound was tested in vitro for binding affinity against Alpha-2 adrenergic receptor using [3H]clonidine; format: protein assay
Outline: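 Rat cortex membranes from male Sprague–Dawley rats, homogenized in ice-cold 50 mM Tris/HCl (pH 7.7 at 25 °C), washed by three 50000g spins. [³H]clonidine final 2.0 nM, varying inhibitor levels, 25 °C for 30 min. Filtration and scintillation counting. Nonspecific binding with 2 μM phentolamine. IC50 by log–probit analysis, Ki = IC50/(1 + [clonidine]/KD). Tested as HCl or HBr salts.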

Molecule `Clc1ccc2c(c1Cl)CNCC2` has a Selectivity [1] of 0.095 and a Ki [2] of 0.22 µM.
Work on `FC(F)(F)C1Cc2ccccc2CN1` (stereo not drawn) yielded a Selectivity [1] of 27 and a Ki [2] of 15 µM.
`COCC1Cc2ccccc2CN1` (stereo not drawn) gave a Selectivity [1] of 0.3 and a Ki ([3]; read-out: Ki) of 2.8 µM.
`CS(=O)(=O)c1ccc2c(c1)CNC(C(F)(F)F)C2` (stereo not drawn) gave a Selectivity [1] of 110 and a Ki [2] of 36 µM.
Work on `FC(F)(F)C1Cc2ccc(Br)cc2CN1` (stereo not drawn) yielded a Selectivity [1] of over 1900 and a Ki [4] of over 1000 µM.
Work on `NS(=O)(=O)c1ccc2c(c1)CNC(CO)C2` (stereo not drawn) yielded a Selectivity [1] of 4100 and a Ki ([5]; read-out: Ki) of 1400 µM.
For `c1ccc2c(c1)CCNC2`, the Selectivity [1] was 0.035.
With `O=[N+]([O-])c1ccc2c(c1)CNC(C(F)(F)F)C2` (stereo not drawn) the Selectivity [1] was 700, the Ki [3] was 1400 µM and the Ki [2] was 2 µM.
With `Clc1ccc2c(c1Cl)CNCCC2` the Ki [5] was 4.5 µM.
Work on `N#Cc1ccc2c(c1)CNC(C(F)(F)F)C2` (stereo not drawn) yielded a Selectivity [1] of 220.
In the case of `OCC1Cc2ccccc2CN1` (stereo not drawn), the Selectivity [1] is reported as 6 and the Ki ([3]; read-out: Ki) is reported as 6.6 µM.
With `CC1Cc2ccccc2CN1` (stereo not drawn) the Selectivity [1] was 0.36.
With `COc1ccc2c3c([nH]c2c1)C=NCC3` [CGS-19281A] the Selectivity [1] was 4.4, the Ki [5] was 12 µM and the Ki [2] was 2.7 µM.
For `CCC1Cc2ccccc2CN1` (stereo not drawn), the Selectivity [1] was 0.028 and the Ki [5] was 0.67 µM.
Molecule `CS(=O)(=O)c1ccc2c(c1)CNC(CO)C2` (stereo not drawn) has a Selectivity [1] of 1000 and a Ki ([3]; read-out: Ki) of 660 µM.
